Reference: ChEMBL document CHEMBL1155488, “Carbamate derivatives of betulinic acid and betulin with selective cytotoxic activity” (Bioorg Med Chem Lett, 2010)
Activity calls are given as the source filed them. The rule behind the calls is not given here.

Columns and labels:
A2780 [1] = experiment: Cytotoxicity against human A2780 cells after 96 hrs by SRB assay; format: functional, cell-based; details: A2780, 96 h
DLD-1 [2] = experiment: Cytotoxicity against human DLD1 cells after 96 hrs by SRB assay; format: functional, cell-based; details: DLD-1, 96 h
HCT-8 [3] = experiment: Cytotoxicity against human HCT8 cells after 96 hrs by SRB assay; format: functional, cell-based; details: HCT-8, 96 h
HCT-116 [4] = experiment: Cytotoxicity against human HCT116 cells after 96 hrs by SRB assay; format: functional, cell-based; details: HCT-116, 96 h
HT-29 [5] = experiment: Cytotoxicity against human HT-29 cells after 96 hrs by SRB assay; format: functional, cell-based; details: HT-29, 96 h
[6] = Cytotoxicity against human Liposarcoma cells after 96 hrs by SRB assay; format: functional, cell-based
MCF7 [7] = experiment: Cytotoxicity against human MCF7 cells after 96 hrs by SRB assay; format: functional, cell-based; details: MCF7, 96 h
SW480 [8] = experiment: Cytotoxicity against human SW480 cells after 96 hrs by SRB assay; format: functional, cell-based; details: SW480, 96 h
SW-1736 = experiment: Cytotoxicity against human SW1736 cells after 96 hrs by SRB assay; format: functional, cell-based; details: SW-1736, 96 h
[9] = Cytotoxicity against human 518A2 cells after 96 hrs by SRB assay; format: functional, cell-based; details: 518A2, 96 h
FaDu [10] = experiment: Cytotoxicity against human FADU cells after 96 hrs by SRB assay; format: functional, cell-based
8505C [11] = experiment: Cytotoxicity against human 8505C cells after 96 hrs by SRB assay; format: functional, cell-based
[12] = Cytotoxicity against human A253 cells after 96 hrs by SRB assay; format: functional, cell-based; details: A253, 96 h
A-431 [13] = experiment: Cytotoxicity against human A431 cells after 96 hrs by SRB assay; format: functional, cell-based; details: A-431, 96 h
A549 [14] = experiment: Cytotoxicity against human A549 cells after 96 hrs by SRB assay; format: functional, cell-based; details: A549, 96 h
[15] = Selectivity index, ratio of IC50 for human fibroblast to IC50 for human Liposarcoma cells
In short: (§1)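 The selectivity index was calculated as the IC50 on human fibroblasts divided by the IC50 on the corresponding tumor cell line.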

HT-29 [16] = experiment: Selectivity index, ratio of IC50 for human fibroblast to IC50 for human HT-29 cells; in short: as §1
HCT-116 [17] = experiment: Selectivity index, ratio of IC50 for human fibroblast to IC50 for human HCT116 cells; in short: as §1
HCT-8 [18] = experiment: Selectivity index, ratio of IC50 for human fibroblast to IC50 for human HCT8 cells; in short: as §1
FaDu [19] = experiment: Selectivity index, ratio of IC50 for human fibroblast to IC50 for human FADU cells; in short: as §1
DLD-1 [20] = experiment: Selectivity index, ratio of IC50 for human fibroblast to IC50 for human DLD1 cells; in short: as §1
A2780 [21] = experiment: Selectivity index, ratio of IC50 for human fibroblast to IC50 for human A2780 cells; in short: as §1
A549 [22] = experiment: Selectivity index, ratio of IC50 for human fibroblast to IC50 for human A549 cells; in short: as §1
A-431 [23] = experiment: Selectivity index, ratio of IC50 for human fibroblast to IC50 for human A431 cells; in short: as §1
[24] = Selectivity index, ratio of IC50 for human fibroblast to IC50 for human A253 cells; in short: as §1
8505C [25] = experiment: Selectivity index, ratio of IC50 for human fibroblast to IC50 for human 8505C cells; in short: as §1
[26] = Selectivity index, ratio of IC50 for human fibroblast to IC50 for human 518A2 cells; in short: as §1
MCF7 [27] = experiment: Selectivity index, ratio of IC50 for human fibroblast to IC50 for human MCF7 cells; in short: as §1
SW480 [28] = experiment: Selectivity index, ratio of IC50 for human fibroblast to IC50 for human SW480 cells; in short: as §1
[29] = Selectivity index, ratio of IC50 for human fibroblast to IC50 for human SW1736 cells; in short: as §1
[30] = Cytotoxicity against human fibroblast after 96 hrs by SRB assay; format: cell-based
A549 [31] = experiment: Induction of apoptosis in human A549 cells assessed as caspase3/7 activation at equitoxic IC90 after 2 hrs; format: functional, cell-based
A549 [32] = experiment: Induction of apoptosis in human A549 cells assessed as caspase3/7 activation at equitoxic IC90 after 6 hrs; format: functional, cell-based
A549 [33] = experiment: Induction of apoptosis in human A549 cells assessed as DNA fragmentation at equitoxic IC90 after 24 hrs by agarose gel electrophoresis
[34] = Cytotoxicity against human fibroblast at 100 uM after 96 hrs by SRB assay; format: cell-based

Row | SMILES | IC50 (A2780 [1]) [µM] | IC50 (DLD-1 [2]) [µM] | IC50 (HCT-8 [3]) [µM] | IC50 (HCT-116 [4]) [µM] | IC50 (HT-29 [5]) [µM] | IC50 [6] [µM] | IC50 (MCF7 [7]) [µM] | IC50 (SW480 [8]) [µM] | IC50 (SW-1736) [µM] | IC50 [9] [µM] | IC50 (FaDu [10]) [µM] | IC50 (8505C [11]) [µM] | IC50 [12] [µM] | IC50 (A-431 [13]) [µM] | IC50 (A549 [14]) [µM] | other results
1 | C=C(C)[C@@H]1CC[C@]2(COC(=O)Nc3ccccc3)CC[C@]3(C)[C@H](CC[C@@H]4[C@@]5(C)CC[C@H](OC(=O)Nc6ccccc6)C(C)(C)[C@@H]5CC[C@]43C)[C@@H]12 [BIS(PHENYLCARBAMATE)BETULIN] | 80.6 | > 100 | > 100 | > 100 | 69.2 | > 100 | > 100 | > 100 | > 100 | > 100 | > 100 | > 100 | > 100 | > 100 | > 100 | 
2 | C=C(C)[C@@H]1CC[C@]2(COC(C)=O)CC[C@]3(C)[C@H](CC[C@@H]4[C@@]5(C)CC[C@H](OC(=O)NCC)C(C)(C)[C@@H]5CC[C@]43C)[C@@H]12 | 4.28 | 6.93 | 3.99 | 4.3 | 5.07 | 5.35 | 5.98 | 1.77 | 3.15 | 5.12 | 4.62 | 5.05 | 4.88 | 5 | 1.69 | Ratio IC50 [15]: 4.55; Ratio IC50 (HT-29 [16]): 4.8; Ratio IC50 (HCT-116 [17]): 5.67; Ratio IC50 (HCT-8 [18]): 6.2; Ratio IC50 (FaDu [19]): 5.39; Ratio IC50 (DLD-1 [20]): 3.52; Ratio IC50 (A2780 [21]): 5.69; Ratio IC50 (A549 [22]): 14.41; Ratio IC50 (A-431 [23]): 4.87; Ratio IC50 [24]: 4.99; Ratio IC50 (8505C [25]): 4.82; Ratio IC50 [26]: 4.76; Ratio IC50 (MCF7 [27]): 4.07; Ratio IC50 (SW480 [28]): 13.76; Ratio IC50 [29]: 7.73; IC50 [30]: 24.4 µM; Activity (A549 [31]): Active; Activity (A549 [32]): Active; Activity (A549 [33]): Active
3 | C=C(C)[C@@H]1CC[C@]2(COC(C)=O)CC[C@]3(C)[C@H](CC[C@@H]4[C@@]5(C)CC[C@H](OC(=O)Nc6ccccc6)C(C)(C)[C@@H]5CC[C@]43C)[C@@H]12 | 84.2 | > 100 | > 100 | > 100 | 76.4 | > 100 | > 100 | > 100 | > 100 | > 100 | > 100 | > 100 | > 100 | > 100 | > 100 | 
4 | C=C(C)[C@@H]1CC[C@]2(COC(=O)NCC)CC[C@]3(C)[C@H](CC[C@@H]4[C@@]5(C)CC[C@H](OC(=O)NCC)C(C)(C)[C@@H]5CC[C@]43C)[C@@H]12 [BIS(ETHYLCARBAMATE)BETULIN] | 4.37 | 8.32 | 3.91 | 3.84 | 6.2 | 12 | 17.7 | 2.77 | 3.6 | 8.18 | 7.88 | 9.39 | 9.71 | 6.08 | 2.91 | Ratio IC50 [15]: >8.31; Ratio IC50 (HT-29 [16]): >16.13; Ratio IC50 (HCT-116 [17]): >26.04; Ratio IC50 (HCT-8 [18]): >25.58; Ratio IC50 (FaDu [19]): >12.69; Ratio IC50 (DLD-1 [20]): >12.02; Ratio IC50 (A2780 [21]): >22.88; Ratio IC50 (A549 [22]): >34.36; Ratio IC50 (A-431 [23]): >16.45; Ratio IC50 [24]: >10.3; Ratio IC50 (8505C [25]): >10.65; Ratio IC50 [26]: >12.22; Ratio IC50 (MCF7 [27]): >5.65; Ratio IC50 (SW480 [28]): >36.1; Ratio IC50 [29]: >26.32; IC50 [30]: > 100 µM; Activity [34]: Non-toxic; Activity (A549 [33]): Active
5 | C=C(C)[C@@H]1CC[C@]2(C(=O)O)CC[C@]3(C)[C@H](CC[C@@H]4[C@@]5(C)CC[C@H](O)C(C)(C)[C@@H]5CC[C@]43C)[C@@H]12 [BETULINIC ACID] | 11.1 | 11.9 | 13.1 | 10.8 | 13.9 | 12.1 | 12.3 | 6.48 | 13.1 | 8.13 | 10.2 | 7.26 | 9.18 | 12.6 | 11.1 | Ratio IC50 [15]: 1.72; Ratio IC50 (HT-29 [16]): 1.49; Ratio IC50 (HCT-116 [17]): 1.93; Ratio IC50 (HCT-8 [18]): 1.59; Ratio IC50 (FaDu [19]): 2.04; Ratio IC50 (DLD-1 [20]): 1.75; Ratio IC50 (A2780 [21]): 1.88; Ratio IC50 (A549 [22]): 1.87; Ratio IC50 (A-431 [23]): 1.65; Ratio IC50 [24]: 2.27; Ratio IC50 (8505C [25]): 2.87; Ratio IC50 [26]: 2.56; Ratio IC50 (MCF7 [27]): 1.7; Ratio IC50 (SW480 [28]): 3.21; Ratio IC50 [29]: 1.59; IC50 [30]: 20.8 µM
6 | C=C(C)[C@@H]1CC[C@]2(C(=O)O)CC[C@]3(C)[C@H](CC[C@@H]4[C@@]5(C)CC[C@H](OC(=O)Nc6ccccc6)C(C)(C)[C@@H]5CC[C@]43C)[C@@H]12 | 24.8 | 26.3 | 25.2 | 21.4 | 31.6 | 51.9 | 47.9 | 41.1 | 18.8 | 51.5 | 24.2 | 39.6 | 34.7 | 26.7 | 22.4 | 
7 | C=C(C)[C@@H]1CC[C@]2(COC(C)=O)CC[C@]3(C)[C@H](CC[C@@H]4[C@@]5(C)CC[C@H](O)C(C)(C)[C@@H]5CC[C@]43C)[C@@H]12 | 11.7 | 13.1 | 18 | 10.7 | 11 | 15.5 | 11.4 | 13.7 | 12 | 15.8 | 14 | 14.7 | 12.9 | 12.2 | 14.4 | 
8 | C=C(C)[C@@H]1CC[C@]2(C(=O)O)CC[C@]3(C)[C@H](CC[C@@H]4[C@@]5(C)CC[C@H](OC(=O)NCC)C(C)(C)[C@@H]5CC[C@]43C)[C@@H]12 | 7.41 | 17 | 16.7 | 15.2 | 16.7 | 17.9 | 17.4 | 16.6 | 5.24 | 17.8 | 13.8 | 17.6 | 17.3 | 15.2 | 5.55 | Activity (A549 [32]): Active
9 | C=C(C)[C@@H]1CC[C@]2(C(=O)OC)CC[C@]3(C)[C@H](CC[C@@H]4[C@@]5(C)CC[C@H](OC(=O)Nc6ccccc6)C(C)(C)[C@@H]5CC[C@]43C)[C@@H]12 | 69.5 | > 100 | > 100 | > 100 | 69 | > 100 | > 100 | > 100 | > 100 | > 100 | > 100 | > 100 | > 100 | 91.5 | > 100 | 
10 | C=C(C)[C@@H]1CC[C@]2(C(=O)OC)CC[C@]3(C)[C@H](CC[C@@H]4[C@@]5(C)CC[C@H](O)C(C)(C)[C@@H]5CC[C@]43C)[C@@H]12 [METHYL BETULINATE] | 29.3 | 45.9 | 17.2 | 20.5 | 30.7 | 23.3 | 24.4 | 17.9 | 32.1 | 28.8 | 20.3 | 23.7 | 18.5 | 27 | 20.6 | 
11 | C=C(C)[C@@H]1CC[C@]2(C(=O)OC)CC[C@]3(C)[C@H](CC[C@@H]4[C@@]5(C)CC[C@H](OC(=O)NCC)C(C)(C)[C@@H]5CC[C@]43C)[C@@H]12 | 8.35 | 18.9 | 15 | 13.5 | 7.22 | 6.85 | 7.03 | 6.67 | 2.35 | 16.7 | 5.53 | 7.22 | 16.7 | 14.8 | 2.32 | 
